One assay deals with CCRF-CEM. Description: Cytotoxicity against human CEM cells. It counts as cell-based. The procedure, abridged:
(§1)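 Cytotoxicity measured in lymphocytic CEM cells and in Vero (African green monkey kidney) cells; expressed as IC50 (μM).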

The next assay deals with PBMC. In words: Cytotoxicity against human PBMC. It counts as cell-based. The procedure, abridged:
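Cytotoxicity measured in uninfected, phytohemagglutinin-stimulated human PBM cells; expressed as IC50 (μM).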

For assay [1], the system named is Human immunodeficiency virus 1. In words: Antiviral activity against HIV1 LAI infected in human PBMC assessed as inhibition of viral replication. The following applies: Human immunodeficiency virus 1, LAI. Type of assay: functional, organism-based.
Another assay deals with Vero. Description: Cytotoxicity against african green monkey Vero cells. It counts as cell-based. The conditions noted are these: Chlorocebus sabaeus. The procedure, abridged:
as §1

A further assay relates to Hepatitis C virus. Description: Antiviral activity against HCV assessed as inhibition of viral replication at 10 uM. Type of assay: functional, organism-based. The conditions noted are these: Hepacivirus hominis. The procedure, abridged:
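HCV replicon assay with a single test concentration of 10 μM; 2′-C-Me-cytidine served as positive control.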

The pIC50 is −log10 of the IC50, conventionally taken in molar units. For orientation: pEC50 means the EC50 on a negative log10 scale, so that one unit is a factor of ten. One may read the EC90 as the point of the concentration-response curve where the effect stands at 90%.

pEC50, pIC50: −log10 of the molar value. Calls of active or inactive are those of the source. The calls are words filed in the database; no cut-off is given here. Where only a bound is given, the exact number is not on record here.

Turning to `CC(C)(C)OC(=O)N1C(n2cnc3c(N)ncnc32)C(F)(F)C[C@H]1CO` (single isomer, unassigned; 30) [listing 1 of 2 here], the pIC50 in the assay on CCRF-CEM, in the assay on PBMC and with Vero was under 4.00 in each case. Besides, the negative logarithm of the EC50 (pEC50) in assay [1] is under 4.00. In assay [1], the EC90 is over 100 µM.

Consider `CC(C)(C)OC(=O)N1[C@H](CO)CC(F)(F)[C@@H]1n1cc(F)c(=O)[nH]c1=O`, for which, in the assay on Hepatitis C virus, the inhibition result was “inactive”. Also, the negative logarithm of the IC50 (pIC50) was under 4.00 in the assay with CCRF-CEM, 4.55 in the assay on PBMC and under 4.00 with Vero. Moreover, the negative logarithm of the EC50 (pEC50) in assay [1] was 4.35. For the same compound, the EC90 in assay [1] came to 90.8 µM.

Take `CC(C)(C)OC(=O)N1C(n2cnc3ncnc(N)c32)C(F)(F)C[C@H]1CO` (single isomer, unassigned; 32) [listing 1 of 2 here]: the inhibition result in the assay with Hepatitis C virus was “inactive”.

For the compound `CC(C)(C)OC(=O)N1C(n2cnc3c(N)ncnc32)C(F)(F)C[C@H]1CO` (single isomer, unassigned; 31) [listing 1 of 2 here], the inhibition result in the assay with Hepatitis C virus is “inactive”.

With `CC(C)(C)OC(=O)N1[C@H](CO)CC(F)(F)[C@H]1n1cc(F)c(=O)[nH]c1=O`, the inhibition result with Hepatitis C virus is “inactive”. The pIC50 in the assay with CCRF-CEM is under 4.00; with PBMC, 4.52; with Vero it was under 4.00. Further, in assay [1], the negative logarithm of the EC50 (pEC50) was 4.43. The concentration for an effect of 90% (EC90) in assay [1] came out at 75.6 µM.

`Cc1cn([C@H]2C[C@H](N=[N+]=[N-])[C@@H](CO)O2)c(=O)[nH]c1=O` [ZIDOVUDINE]: the inhibition result in the assay on Hepatitis C virus was “inactive”. This compound showed a negative-log IC50 (pIC50) in the assay with PBMC of under 4.00. Besides, in assay [1], the EC90 came to 0.0027 µM.

As for `CC(C)(C)OC(=O)N1[C@H](CO)CC(F)(F)[C@H]1n1ccc(=O)[nH]c1=O`, the inhibition entry with Hepatitis C virus is “inactive”. Further, the negative-log IC50 (pIC50) in the assay with CCRF-CEM, in the assay on PBMC and with Vero was under 4.00 in each case. In assay [1], the negative logarithm of the EC50 (pEC50) was under 4.00. Further, the EC90 in assay [1] was over 100 µM.

Take `CC(C)(C)OC(=O)N1C(n2cnc3ncnc(Cl)c32)C(F)(F)C[C@H]1CO` (single isomer, unassigned; 29) [listing 1 of 2 here]: in the assay on Hepatitis C virus, the inhibition result is “inactive”.

In the case of `CC(C)(C)OC(=O)N1C(n2cnc3c(Cl)ncnc32)C(F)(F)C[C@H]1CO` (single isomer, unassigned; 27) [listing 1 of 2 here], in the assay with Hepatitis C virus, the inhibition entry was “inactive”.

On to `CC(C)(C)OC(=O)N1C(n2cnc3ncnc(N)c32)C(F)(F)C[C@H]1CO` (single isomer, unassigned; 32) [listing 2 of 2 here], for which the negative logarithm of the IC50 (pIC50) in the assay with CCRF-CEM, with PBMC and in the assay on Vero was under 4.00 each time. Besides, the negative-log EC50 (pEC50) in assay [1] was under 4.00. For the same compound, the EC90 in assay [1] is over 100 µM.

As for `CC(C)(C)OC(=O)N1C(n2cnc3c(Cl)ncnc32)C(F)(F)C[C@H]1CO` (single isomer, unassigned; 26) [listing 1 of 2 here], the negative-log IC50 (pIC50) with CCRF-CEM was 4.24; in the assay with PBMC it was under 4.00; in the assay on Vero, under 4.00. In assay [1], the pEC50 is under 4.00. For the same compound, the EC90 in assay [1] is over 100 µM.

Turning to `CC(C)(C)OC(=O)N1C(n2cnc3c(N)ncnc32)C(F)(F)C[C@H]1CO` (single isomer, unassigned; 30) [listing 2 of 2 here], in the assay with Hepatitis C virus, the inhibition result is “inactive”.

For `CC(C)(C)OC(=O)N1C(n2cnc3ncnc(N)c32)C(F)(F)C[C@H]1CO` (single isomer, unassigned; 33) [listing 1 of 2 here], the pIC50 in the assay with CCRF-CEM, with PBMC and in the assay on Vero was under 4.00 throughout. Also, the pEC50 in assay [1] was under 4.00. Besides, in assay [1], the EC90 was over 100 µM.

For `CC(C)(C)OC(=O)N1[C@H](CO)CC(F)(F)[C@@H]1n1ccc(=O)[nH]c1=O`, the inhibition result with Hepatitis C virus is “inactive”. The pIC50 is under 4.00 in the assay with CCRF-CEM, 4.09 in the assay on PBMC and 4.35 in the assay on Vero. Besides, in assay [1], the pEC50 was under 4.00. Besides, the EC90 in assay [1] was over 100 µM.

Turning to `CC(C)(C)OC(=O)N1C(n2cnc3ncnc(N)c32)C(F)(F)C[C@H]1CO` (single isomer, unassigned; 33) [listing 2 of 2 here], the inhibition result in the assay with Hepatitis C virus is “inactive”.

As to `CC(C)(C)OC(=O)N1C(n2cnc3ncnc(Cl)c32)C(F)(F)C[C@H]1CO` (single isomer, unassigned; 29) [listing 2 of 2 here], the pIC50 was 4.26 in the assay on CCRF-CEM, 4.23 in the assay on PBMC and under 4.00 with Vero. The negative logarithm of the EC50 (pEC50) in assay [1] was 4.03. Further, the EC90 in assay [1] is over 100 µM.

Consider `CC(C)(C)OC(=O)N1C(n2cnc3c(N)ncnc32)C(F)(F)C[C@H]1CO` (single isomer, unassigned; 31) [listing 2 of 2 here], for which the pIC50 in the assay on CCRF-CEM, in the assay with PBMC and in the assay on Vero was under 4.00 throughout. The pEC50 in assay [1] is under 4.00. Also, the concentration for an effect of 90% (EC90) in assay [1] was over 100 µM.

On to `CC(C)(C)OC(=O)N1C(n2cnc3ncnc(Cl)c32)C(F)(F)C[C@H]1CO` (single isomer, unassigned; 28) [listing 1 of 2 here], for which the negative logarithm of the IC50 (pIC50) with CCRF-CEM, in the assay on PBMC and with Vero was under 4.00 throughout. The pEC50 in assay [1] was under 4.00. Further, the 90% effect concentration (EC90) in assay [1] was over 100 µM.

Consider `CC(C)(C)OC(=O)N1C(n2cnc3ncnc(Cl)c32)C(F)(F)C[C@H]1CO` (single isomer, unassigned; 28) [listing 2 of 2 here], for which, in the assay on Hepatitis C virus, the inhibition entry was “inactive”.

In the case of `CC(C)(C)OC(=O)N1C(n2cnc3c(Cl)ncnc32)C(F)(F)C[C@H]1CO` (single isomer, unassigned; 27) [listing 2 of 2 here], the figures for the pIC50 with CCRF-CEM, in the assay on PBMC and in the assay on Vero were 4.42, 4.24 and under 4.00, respectively. Also, the pEC50 in assay [1] was 4.19. Further, in assay [1], the EC90 is over 100 µM.

For the compound `CC(C)(C)OC(=O)N1C(n2cnc3c(Cl)ncnc32)C(F)(F)C[C@H]1CO` (single isomer, unassigned; 26) [listing 2 of 2 here], in the assay on Hepatitis C virus, the inhibition entry was “inactive”.

Source of the values: ChEMBL document CHEMBL2203112, “Synthesis, evaluation of anti-HIV-1 and anti-HCV activity of novel 2',3'-dideoxy-2',2'-difluoro-4'-azanucleosides” (Bioorg Med Chem, 2012).
